The results in this text go back to ChEMBL document CHEMBL2176865, “Discovery of diarylhydantoins as new selective androgen receptor modulators” (J Med Chem, 2012).

The structures appear in SMILES notation. The source made the active and inactive calls. The rule behind the calls is not given here.

Assay [1] is filed under the species Rattus norvegicus. Description: Cardioprotective activity in ORX rat model assessed as decrease in total cholesterol level relative to control. In kind it is functional. An outline of the steps:
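Male rats castrated at six months of age; once-daily oral dosing at 30 mg/kg for 3 months, starting immediately after castration. Vehicle was EtOH/corn oil 10/90. ORX controls received vehicle, and sham-operated animals received vehicle. Total cholesterol was compared with vehicle-treated ORX rats.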

Assay [2] relates to Rattus norvegicus. Nature of the assay: Increase in bone mineral density in ORX rat model at 30 mg/kg, po qd administered 3 months by densitometric analysis relative to sham-treated control. The assay is classed as functional, organism-based. Details: dose 30 mg/kg. Summed up:
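Rats castrated at six months of age, dosed orally once daily at 30 mg/kg for 3 months starting immediately after castration; vehicle EtOH/corn oil 10/90; sham-operated rats given vehicle. Tibial trabecular volumetric BMD by metaphyseal pQCT 1 mm from distal growth plate; trabecular BV/TV by µCT at 9 µm isotropic resolution, 1.0–3.0 mm below proximal growth plate.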

Assay [3] relates to Rattus norvegicus. Description: Androgenic activity in po dosed ORX rat model assessed as maximum effect on ventral prostate weight administered 4 days relative to sham-treated control. In kind it is functional, Prostate gland. An outline of the steps:
(§1)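 Young (immature) rats castrated, left untreated one week, then dosed daily for four days (test agents orally; testosterone propionate subcutaneously). Untreated ORX and sham-operated rats as controls. Levator ani (anabolic) and ventral prostate (androgenic) weights normalised to body weight; activity % = (W/BW treated − W/BW ORX)/(W/BW sham − W/BW ORX) × 100; A50 = dose giving 50% activity.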

Assay [4] concerns Rattus norvegicus. Nature of the assay: Anabolic activity in po dosed ORX rat model assessed as maximum effect on levator ani muscle weight administered 4 days relative to sham-treated control. The assay is classed as functional. Summed up: as §1
Assay [5] relates to Rattus norvegicus. Description: Anabolic activity in po dosed ORX rat model assessed as dose required to induce 50% effect on levator ani muscle weight administered 4 days. In kind it is functional. Summed up: as §1
Assay [6] concerns the target T1, Glucocorticoid receptor (Homo sapiens) (UniProt P04150).
T1 sequence (whole entry): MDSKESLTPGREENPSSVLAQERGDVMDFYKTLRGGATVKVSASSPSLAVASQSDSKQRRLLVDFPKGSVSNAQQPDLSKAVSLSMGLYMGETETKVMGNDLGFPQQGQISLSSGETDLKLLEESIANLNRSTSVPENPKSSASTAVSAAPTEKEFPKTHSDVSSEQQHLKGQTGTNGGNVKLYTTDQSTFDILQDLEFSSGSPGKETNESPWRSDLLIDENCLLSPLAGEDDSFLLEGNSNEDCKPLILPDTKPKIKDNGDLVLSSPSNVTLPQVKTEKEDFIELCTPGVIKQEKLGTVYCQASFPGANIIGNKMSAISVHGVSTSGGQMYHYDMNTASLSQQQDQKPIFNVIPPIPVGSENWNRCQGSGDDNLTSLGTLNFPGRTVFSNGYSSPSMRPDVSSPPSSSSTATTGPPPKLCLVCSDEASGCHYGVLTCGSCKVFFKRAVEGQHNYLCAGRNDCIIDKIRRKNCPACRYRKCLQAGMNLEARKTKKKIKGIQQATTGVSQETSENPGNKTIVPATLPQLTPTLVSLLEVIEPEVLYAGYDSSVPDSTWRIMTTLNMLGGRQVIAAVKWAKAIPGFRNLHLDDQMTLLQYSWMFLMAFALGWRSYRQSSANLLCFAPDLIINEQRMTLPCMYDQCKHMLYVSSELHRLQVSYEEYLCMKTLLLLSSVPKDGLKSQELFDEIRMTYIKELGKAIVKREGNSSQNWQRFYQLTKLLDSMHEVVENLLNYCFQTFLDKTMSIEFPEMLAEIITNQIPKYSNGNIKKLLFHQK
Nature of the assay: Binding affinity to glucocorticoid receptor up to 10 uM by competitive binding assay.

Assay [7] addresses T2, Estrogen receptor (Homo sapiens) (UniProt P03372).
T2 sequence (whole entry): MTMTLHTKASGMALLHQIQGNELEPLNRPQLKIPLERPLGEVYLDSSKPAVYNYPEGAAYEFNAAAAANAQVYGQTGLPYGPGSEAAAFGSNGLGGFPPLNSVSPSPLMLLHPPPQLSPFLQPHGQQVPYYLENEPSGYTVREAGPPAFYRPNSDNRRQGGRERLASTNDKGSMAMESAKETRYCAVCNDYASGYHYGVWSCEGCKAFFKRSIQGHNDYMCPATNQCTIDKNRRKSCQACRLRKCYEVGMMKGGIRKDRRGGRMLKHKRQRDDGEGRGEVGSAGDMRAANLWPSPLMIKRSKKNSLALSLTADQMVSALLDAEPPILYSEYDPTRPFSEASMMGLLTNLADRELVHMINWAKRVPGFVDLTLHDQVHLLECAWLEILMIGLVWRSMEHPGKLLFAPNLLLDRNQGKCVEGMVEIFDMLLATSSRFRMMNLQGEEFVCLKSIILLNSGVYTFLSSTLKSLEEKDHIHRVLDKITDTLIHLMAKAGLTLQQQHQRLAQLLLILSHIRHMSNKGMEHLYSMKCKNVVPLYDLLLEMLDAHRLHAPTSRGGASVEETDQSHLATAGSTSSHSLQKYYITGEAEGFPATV
Description: Binding affinity to estrogen receptor up to 10 uM by competitive binding assay.

Assay [8] concerns the target T3, Progesterone receptor (Homo sapiens, UniProt P06401).
T3 sequence (P06401 whole entry): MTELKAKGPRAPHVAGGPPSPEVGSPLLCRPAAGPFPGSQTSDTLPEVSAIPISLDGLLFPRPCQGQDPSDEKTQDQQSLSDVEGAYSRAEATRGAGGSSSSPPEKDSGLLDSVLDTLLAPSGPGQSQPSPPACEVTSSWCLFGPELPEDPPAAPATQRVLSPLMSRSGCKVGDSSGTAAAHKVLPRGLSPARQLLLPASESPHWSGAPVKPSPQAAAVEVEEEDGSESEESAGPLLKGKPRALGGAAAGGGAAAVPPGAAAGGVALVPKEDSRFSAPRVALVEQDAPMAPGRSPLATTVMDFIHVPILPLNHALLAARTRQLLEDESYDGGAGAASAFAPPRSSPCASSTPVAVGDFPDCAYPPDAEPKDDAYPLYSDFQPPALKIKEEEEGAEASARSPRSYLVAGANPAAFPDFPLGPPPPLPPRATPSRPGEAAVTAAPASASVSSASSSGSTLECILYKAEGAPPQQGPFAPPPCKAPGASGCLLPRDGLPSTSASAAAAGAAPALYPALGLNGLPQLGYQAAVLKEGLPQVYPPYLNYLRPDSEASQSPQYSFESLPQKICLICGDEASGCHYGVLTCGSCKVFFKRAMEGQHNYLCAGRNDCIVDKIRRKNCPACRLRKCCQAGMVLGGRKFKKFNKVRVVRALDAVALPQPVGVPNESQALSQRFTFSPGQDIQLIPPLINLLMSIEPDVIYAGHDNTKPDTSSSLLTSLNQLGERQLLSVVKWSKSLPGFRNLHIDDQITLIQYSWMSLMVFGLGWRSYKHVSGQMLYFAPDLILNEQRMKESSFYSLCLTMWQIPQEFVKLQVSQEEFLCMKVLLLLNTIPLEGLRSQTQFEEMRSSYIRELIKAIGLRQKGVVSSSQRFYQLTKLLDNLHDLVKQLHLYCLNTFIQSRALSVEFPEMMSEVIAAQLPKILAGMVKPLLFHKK
Nature of the assay: Binding affinity to progesterone receptor by competitive binding assay.

With `CN1C(=O)N(c2ccc(C#N)c(C(F)(F)F)c2)C(=O)[C@@]1(C)c1ccc(O)cc1`, the “fold change (FC)” value in assay [1] worked out at 2. For the same molecule, the outcome in assay [2] was Active. The Activity in assay [3] turned out to be 70 mg/kg; in assay [4], 80%; in assay [5], 0.5 mg/kg. The result in assay [6] and in assay [7] was inactive. The IC50 in assay [8] was found to be 8.8 µM.
